Several values for one entry are separate records, joined by “and”; a condition that tells them apart may be missing. Equal entries are not always repeated.
What was measured:
[1] = species: Oryctolagus cuniculus; test: Inhibition of rabbit skeletal muscle SERCA activity relative to TG
[2] = species: Oryctolagus cuniculus; test: Inhibition of rabbit skeletal muscle sarcoplasmic and endoplasmic reticulum [Ca(2+)]-dependent ATPases(SERCA) activity
How it was run: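 Rabbit skeletal-muscle SR microsomes were prepared by differential centrifugation with a 0.6 M KCl wash. Buffer was pH 7.5 Tris with KCl, MgCl2, EGTA/CaCl2 and A23187. Doses were in nmol/mg SR protein. Activity is % of uninhibited control in triplicate, corrected for residual Ca²⁺-independent ATPase.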

[3] = Loss of clonogenic survival of human prostate cancer TSU-Pr1 cells relative to TG was determined; assay type: functional
[4] = Loss of clonogenic survival of human prostate cancer TSU-Pr1 cells.; assay type: functional; details: read-out: LC50 (the source's name)
How it was run: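 TSU-Pr1 human prostatic cancer cells treated with each analogue. Clonogenic survival compared with untreated controls. Value reported as LC50 (µM), the concentration producing 50% loss of clonogenic survival.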

[5] = Increase in cytosolic [Ca2+] concentration in TSU-Pr1 cells at given effective cytotoxic concentration.; assay type: functional, Homo sapiens

| SMILES | Activity [1] | ID50 (nM (mg SR protein)-1) [2] | Activity [3] | CC50 [4] | Activity [5] | [Ca2+] [5] |
| --- | --- | --- | --- | --- | --- | --- |
| C/C=C(/C)C(=O)O[C@H]1C(C)=C2[C@H]([C@@H]1OC(=O)CCCCCCC)[C@@](C)(OC(C)=O)C[C@H](OC(=O)CCc1ccc(NC(=O)[C@@H](N)CC(C)C)cc1)[C@@]1(O)[C@H]2OC(=O)[C@@]1(C)O | 35 | 466 | 29 | 880 nM |  |  |
| C/C=C(/C)C(=O)O[C@H]1C(C)=C2[C@H]([C@@H]1OC(=O)CCCCCCC)[C@@](C)(OC(C)=O)C[C@H](OC(=O)CCCCCCN)[C@@]1(O)[C@H]2OC(=O)[C@@]1(C)O | 90 | 1210 | 364 | 10900 nM | 209 nM |  |
| C/C=C(/C)C(=O)O[C@H]1C(C)=C2[C@H]([C@@H]1OC(=O)CCCCCCC)[C@@](C)(OC(C)=O)C[C@H](OC(=O)CCC)[C@@]1(O)[C@H]2OC(=O)[C@@]1(C)O [THAPSIGARGIN] | 1 | 13.4 | 1 | 30 nM |  |  |
| C/C=C(/C)C(=O)O[C@H]1C(C)=C2[C@H]([C@@H]1OC(=O)CCCCCCC)[C@@](C)(OC(C)=O)C[C@H](OC(=O)CCCCCCCCCCCNC(=O)[C@@H](N)CC(C)C)[C@@]1(O)[C@H]2OC(=O)[C@@]1(C)O | 3.4 | 45 | 1 | 30 nM | 414 nM | 173 nM |
| C/C=C(/C)C(=O)O[C@H]1C(C)=C2[C@H]([C@@H]1OC(=O)CCCCCCC)[C@@](C)(OC(C)=O)C[C@H](OC(=O)CCCCCCCCCCCNC(=O)[C@@H](N)CO)[C@@]1(O)[C@H]2OC(=O)[C@@]1(C)O | 0.8 | 10.3 | 30 | 890 nM |  |  |
| C/C=C(/C)C(=O)O[C@H]1C(C)=C2[C@H]([C@@H]1OC(=O)CCCCCCC)[C@@](C)(OC(C)=O)C[C@H](OC(=O)CCCCCCCN)[C@@]1(O)[C@H]2OC(=O)[C@@]1(C)O | 17 | 223 | 128 | 3850 nM | 217 nM |  |
| C/C=C(/C)C(=O)O[C@H]1C(C)=C2[C@H]([C@@H]1OC(=O)CCCCCCC)[C@@](C)(OC(C)=O)C[C@H](OC(=O)CCCCCCCCCCCNC(=O)[C@H](C)N)[C@@]1(O)[C@H]2OC(=O)[C@@]1(C)O | 1.2 | 16.5 | 9.3 | 280 nM | 410 nM and 338 nM |  |
| C/C=C(/C)C(=O)O[C@H]1C(C)=C2[C@H]([C@@H]1OC(=O)CCCCCCC)[C@@](C)(OC(C)=O)C[C@H](OC(=O)CCCCCCCCCCN)[C@@]1(O)[C@H]2OC(=O)[C@@]1(C)O | 3 | 40 | 25 | 750 nM | 420 nM and 242 nM |  |
| C/C=C(/C)C(=O)O[C@H]1C(C)=C2[C@H]([C@@H]1OC(=O)CCCCCCC)[C@@](C)(OC(C)=O)C[C@H](OC(=O)CCCCCCCCCCCNC(=O)[C@@H](N)Cc1ccccc1)[C@@]1(O)[C@H]2OC(=O)[C@@]1(C)O |  |  | 7 | 210 nM | 446 nM and 406 nM |  |
| C/C=C(/C)C(=O)O[C@H]1C(C)=C2[C@H]([C@@H]1OC(=O)CCCCCCC)[C@@](C)(OC(C)=O)C[C@H](OC(=O)CCCCCCCCCCCN)[C@@]1(O)[C@H]2OC(=O)[C@@]1(C)O | 2.6 | 35 | 39 | 1160 nM | 369 nM and 235 nM |  |
| C/C=C(/C)C(=O)O[C@H]1C(C)=C2[C@H]([C@@H]1OC(=O)CCCCCCC)[C@@](C)(OC(C)=O)C[C@H](OC(=O)CCCCCN)[C@@]1(O)[C@H]2OC(=O)[C@@]1(C)O | 99 | 1330 | >667 | > 20000 nM | 284 nM |  |
| C/C=C(/C)C(=O)O[C@H]1C(C)=C2[C@H]([C@@H]1OC(=O)CCCCCCC)[C@@](C)(OC(C)=O)C[C@H](OC(=O)CCCCCNC(=O)[C@@H](N)CC(C)C)[C@@]1(O)[C@H]2OC(=O)[C@@]1(C)O | 287 | 3840 | >667 | > 20000 nM | 84 nM and 40 nM |  |
